Measured values published in ChEMBL document CHEMBL1126013, “Synthesis and evaluation of some water-soluble prodrugs and derivatives of taxol with antitumor activity” (J Med Chem, 1992).

Experiments:
[1] = test system: B16; assay: Concentration required to inhibit the proliferation of B16 melanoma cells was determined; format: functional, cell-based; settings: Mus musculus
[2] = test system: B16; assay: Percentage change in cell number of B16 melanoma cells treated with 10e-5 M dose; format: functional, Mus musculus
Summary of the method: (§1)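 B16 melanoma cells exposed to 10⁻⁵ or 10⁻⁶ M compound for 8 h, then rinsed three times with fresh medium. Cells then grown in drug-free medium for 48 h and counted. Result given as percent change relative to the cell number at time zero. Controls are the average of three experiments.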

[3] = test system: B16; assay: Percentage change in cell number of B16 melanoma cells treated with 10e-6 M dose; format: functional, Mus musculus; summary of the method: as §1
[4] = test system: B16; assay: Relative effect on B16 melanoma cell proliferation was determined [IC50 (taxol)/IC50 (derivative)]; format: functional, Mus musculus
[5] = species on record: Bos taurus; assay: Relative effect on microtubular assembly (Tubulin polymerized by derivative/tubulin polymerized by taxol); format: functional
Summary of the method: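 Bovine brain tubulin, purified from microtubule-associated proteins by phosphocellulose chromatography, used at 10 μM. Turbidity followed at 350 nm. Polymer pelleted at 200000g, 37 °C, 4 min, depolymerized on ice, and protein measured by Bradford.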

[6] = test system: Mus musculus; assay: Initial average tumor weight was measured in mice induced with human mammary carcinoma at a dose of 15 mg/Kg; format: functional
Summary of the method: (§2)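 MX-1 human mammary carcinoma xenograft implanted under the renal capsule in mice. Study run at the National Cancer Institute following NIH Publication No. 84-2635. Tumor weights recorded at the start and at the end. Survivors counted after 11 days. %T/C = (Δ tumor weight treated/Δ tumor weight control) × 100 where the tumor grows, and (Δ tumor weight treated/initial control tumor weight) × 100 where it regresses.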

[7] = test system: Mus musculus; assay: Initial average tumor weight was measured in mice induced with human mammary carcinoma at a dose of 22.4 mg/Kg; format: functional; summary of the method: as §2
[8] = test system: Mus musculus; assay: Initial average tumor weight was measured in mice induced with human mammary carcinoma at a dose of 4.45 mg/Kg; format: functional; summary of the method: as §2
[9] = test system: Mus musculus; assay: Initial average tumor weight was measured in mice induced with human mammary carcinoma at a dose of 6.67 mg/Kg; format: functional; summary of the method: as §2
[10] = test system: Mus musculus; assay: Initial average tumor weight was measured in mice induced with human mammary carcinoma at a dose of 10 mg/Kg; format: functional; summary of the method: as §2
[11] = test system: Mus musculus; assay: Number of survivors after 11 days at a dose of 15 mg/Kg tested in 6 mice; format: functional
Summary of the method: (§3)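 MX-1 human mammary carcinoma xenograft implanted under the renal capsule of mice. The study was run at the National Cancer Institute following the procedures of NIH Publication No. 84-2635. Average tumor weight was recorded at the start and end of treatment, and survivors were counted after 11 days. Dosed groups were compared with an untreated control group.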

[12] = test system: Mus musculus; assay: Number of survivors after 11 days at a dose of 22.4 mg/Kg tested in 6 mice; format: functional; summary of the method: as §3
[13] = test system: Mus musculus; assay: Number of survivors after 11 days at a dose of 4.45 mg/Kg tested in 5 mice; format: functional; summary of the method: as §3
[14] = test system: Mus musculus; assay: Tumor growth or regression measured as Percent treated by control at a dose of 6.67 mg/Kg to mice with MX-1 xenograft; CR refers to complete remission or when the tumor is no longer detectable; format: functional, organism-based
Summary of the method: (§4)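 Subrenal capsule human mammary carcinoma (MX-1) xenograft in mice, run at the National Cancer Institute by NIH Publication No. 84-2635 procedures. Initial and final average tumor weights recorded, with survivors counted after 11 days. %T/C is (Δ tumor weight treated/Δ tumor weight controls)×100 for growing tumors. For regressing tumors it is (Δ tumor weight treated/initial control tumor weight)×100.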

[15] = test system: Mus musculus; assay: Tumor growth or regression measured as Percent treated by control at a dose of 22.4 mg/Kg to mice with MX-1 xenograft; Tox refers to toxicity or when < 65% of the animals survive the test; format: functional, organism-based; summary of the method: as §2
[16] = test system: Mus musculus; assay: Tumor growth or regression measured as Percent treated by control at a dose of 4.45 mg/Kg to mice with MX-1 xenograft; CR refers to complete remission or when the tumor is no longer detectable; format: functional, organism-based; summary of the method: as §4
[17] = test system: Mus musculus; assay: Number of survivors after 11 days at a dose of 10 mg/Kg tested in 6 mice; format: functional; summary of the method: as §3
[18] = test system: Mus musculus; assay: Tumor growth or regression measured as Percent treated by control at a dose of 10 mg/Kg to mice with MX-1 xenograft; format: functional; summary of the method: as §2
[19] = test system: Mus musculus; assay: Tumor growth or regression measured as Percent treated by control at a dose of 15 mg/Kg to mice with MX-1 xenograft; CR refers to complete remission or when the tumor is no longer detectable; format: functional, organism-based; summary of the method: as §2
[20] = test system: Mus musculus; assay: Number of survivors after 11 days at a dose of 6.67 mg/Kg tested in 5 mice; format: functional; summary of the method: as §3
[21] = test system: Mus musculus; assay: Final average tumor weight was measured in mice induced with human mammary carcinoma at a dose of 4.45 mg/Kg; format: functional; summary of the method: as §2
[22] = test system: Mus musculus; assay: Final average tumor weight was measured in mice induced with human mammary carcinoma at a dose of 22.4 mg/Kg; format: functional; summary of the method: as §2
[23] = test system: Mus musculus; assay: Final average tumor weight was measured in mice induced with human mammary carcinoma at a dose of 10 mg/Kg; format: functional; summary of the method: as §2
[24] = test system: Mus musculus; assay: Final average tumor weight was measured in mice induced with human mammary carcinoma at a dose of 15 mg/Kg; format: functional; summary of the method: as §2
[25] = test system: Mus musculus; assay: Final average tumor weight was measured in mice induced with human mammary carcinoma at a dose of 6.67 mg/Kg; format: functional; summary of the method: as §2
[26] = test system: Mus musculus; assay: Antitumor activity of taxoland the derivative against mammary carcinoma xenograft in mice; format: functional; summary of the method: as §2
[27] = Solubility in water; format: physicochemical; settings: read-out: S
[28] = test system: Mus musculus; assay: Initial average tumor weight was measured in mice induced with human mammary carcinoma at a dose of 4.13 mg/Kg; format: functional; summary of the method: as §2
[29] = test system: Mus musculus; assay: Initial average tumor weight was measured in mice induced with human mammary carcinoma at a dose of 8.25 mg/Kg; format: functional; summary of the method: as §2
[30] = test system: Mus musculus; assay: Initial average tumor weight was measured in mice induced with human mammary carcinoma at a dose of 16.5 mg/Kg; format: functional; summary of the method: as §2
[31] = test system: Mus musculus; assay: Number of survivors after 11 days at a dose of 16.5 mg/Kg tested in 4 mice; format: functional; summary of the method: as §3
[32] = test system: Mus musculus; assay: Number of survivors after 11 days at a dose of 33 mg/Kg tested in 5 mice; format: functional; summary of the method: as §3
[33] = test system: Mus musculus; assay: Tumor growth or regression measured as Percent treated by control at a dose of 8.25 mg/Kg to mice with MX-1 xenograft; format: functional; summary of the method: as §4
[34] = test system: Mus musculus; assay: Tumor growth or regression measured as Percent treated by control at a dose of 33 mg/Kg to mice with MX-1 xenograft; CR refers to complete remission or when the tumor is no longer detectable; format: functional, organism-based; summary of the method: as §2
[35] = test system: Mus musculus; assay: Tumor growth or regression measured as Percent treated by control at a dose of 4.13 mg/Kg to mice with MX-1 xenograft; format: functional; summary of the method: as §4
[36] = test system: Mus musculus; assay: Number of survivors after 11 days at a dose of 4.13 mg/Kg tested in 5 mice; format: functional; summary of the method: as §3
[37] = test system: Mus musculus; assay: Tumor growth or regression measured as Percent treated by control at a dose of 16.5 mg/Kg to mice with MX-1 xenograft; format: functional; summary of the method: as §2
[38] = test system: Mus musculus; assay: Number of survivors after 11 days at a dose of 8.25 mg/Kg tested in 4 mice; format: functional; summary of the method: as §3
[39] = test system: Mus musculus; assay: Final average tumor weight was measured in mice induced with human mammary carcinoma at a dose of 4.13 mg/Kg; format: functional; summary of the method: as §2
[40] = test system: Mus musculus; assay: Final average tumor weight was measured in mice induced with human mammary carcinoma at a dose of 16.5 mg/Kg; format: functional; summary of the method: as §2
[41] = test system: Mus musculus; assay: Final average tumor weight was measured in mice induced with human mammary carcinoma at a dose of 8.25 mg/Kg; format: functional; summary of the method: as §2
[42] = test system: Mus musculus; assay: final average tumor weight was measured in mice induced with human mammary carcinoma at a dose of 33 mg/Kg; format: functional; summary of the method: as §4
[43] = test system: Mus musculus; assay: Initial average tumor weight was measured in mice induced with human mammary carcinoma at a dose of 33 mg/Kg; format: functional; summary of the method: as §2

SMILES: CC(=O)O[C@H]1C(=O)[C@@]2(C)[C@H]([C@H](OC(=O)c3ccccc3)[C@]3(O)C[C@H](OC(=O)[C@H](O)[C@@H](NC(=O)c4ccccc4)c4ccccc4)C(C)=C1C3(C)C)[C@]1(OC(C)=O)CO[C@@H]1C[C@@H]2O [PACLITAXEL]
- IC50 [1]: 19 nM
- Change in cell number [2]: 75%
- Change in cell number [3]: 252%
- Relative effect [4]: 1
- Relative effect [5]: 1
- Initial average tumor weight [6]: 0.81 mg
- Initial average tumor weight [7]: 0.6 mg
- Initial average tumor weight [8]: 0.79 mg
- Initial average tumor weight [9]: 0.74 mg
- Initial average tumor weight [10]: 0.58 mg
- No. of survivors [11]: 6
- No. of survivors [12]: 3
- No. of survivors [13]: 5
- T/C [14]: Complete remission
- T/C [15]: Toxic
- T/C [16]: Complete remission
- No. of survivors [17]: 6
- T/C [18]: -84%
- T/C [19]: Complete remission
- No. of survivors [20]: 5
- Final average tumor weight [21]: 0 mg
- Final average tumor weight [22]: 0 mg
- Final average tumor weight [23]: 0.09 mg
- Final average tumor weight [24]: 0 mg
- Final average tumor weight [25]: 0 mg
- Relative antitumor activity [26]: 1

SMILES: CC(=O)O[C@H]1C(=O)[C@]2(C)[C@@H](OC(=O)CN(C)C)C[C@H]3OC[C@@]3(OC(C)=O)[C@H]2[C@H](OC(=O)c2ccccc2)[C@]2(O)C[C@H](OC(=O)[C@H](O)[C@@H](NC(=O)c3ccccc3)c3ccccc3)C(C)=C1C2(C)C.CS(=O)(=O)O
- solubility [27]: > 1870 µM
- IC50 [1]: 44 nM
- Change in cell number [2]: -60%
- Change in cell number [3]: 222%
- Relative effect [4]: 0.43
- Relative effect [5]: 0.77
- Initial average tumor weight [28]: 0.74 mg
- Initial average tumor weight [29]: 0.81 mg
- Initial average tumor weight [30]: 0.59 mg
- No. of survivors [31]: 3
- No. of survivors [32]: 4
- T/C [33]: 23%
- T/C [34]: Complete remission
- T/C [35]: 34%
- No. of survivors [36]: 4
- T/C [37]: -93%
- No. of survivors [38]: 4
- Final average tumor weight [39]: 5.66 mg
- Final average tumor weight [40]: 0.04 mg
- Final average tumor weight [41]: 4.19 mg
- Relative antitumor activity [26]: 3
- Final average tumor weight [42]: 0 mg
- Initial average tumor weight [43]: 0.74 mg
